Reference: ChEMBL document CHEMBL1240360, “TMC278, a next-generation nonnucleoside reverse transcriptase inhibitor (NNRTI), active against wild-type and NNRTI-resistant HIV-1” (Antimicrob Agents Chemother, 2010)

Experiments:
[1] = test system: Human immunodeficiency virus 1; assay: Antiviral activity against Human immunodeficiency virus 1 subtype F1 infected in human MT4 cells assessed as reduction in virus induced cytopathicity; type: functional, organism-based; conditions: Human immunodeficiency virus 1, subtype F1, MT4
Method in brief: (§1)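 Recombinant viruses were made by recombining patient-derived HIV-1 RT-PR sequences into an RT-PR-deleted HXB2 proviral clone transfected into MT4 cells. Subtype was assigned from PR/RT sequence by Smith-Waterman alignment to HXB2. MT4 cells (1.5 × 10^5/ml) were infected at MOI 0.01 with serially diluted compound for 5 days at 37°C. Viability was read by MTT and EC50 derived.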

[2] = test system: Human immunodeficiency virus 1; assay: Antiviral activity against Human immunodeficiency virus 1 subtype E isolate CMU08 infected in human PBMC cells by cell based assay; conditions: Human immunodeficiency virus 1, subtype E isolate CMU08, PBMC
[3] = test system: Human immunodeficiency virus 1; assay: Antiviral activity against Human immunodeficiency virus 1 group M subtype F1 assessed as days to viral replication breakthrough at 40 nM by cell based assay; type: functional
[4] = test system: Human immunodeficiency virus 1; assay: Antiviral activity against Human immunodeficiency virus 1 subtype B isolate 93BR021 infected in human PBMC cells by cell based assay; conditions: Human immunodeficiency virus 1, subtype B isolate 93BR021, PBMC
[5] = test system: Human immunodeficiency virus 1; assay: Antiviral activity against Human immunodeficiency virus 1 subtype A isolate 92RW020 infected in human PBMC cells by cell based assay; conditions: Human immunodeficiency virus 1, subtype A isolate 92RW020, PBMC
[6] = test system: Human immunodeficiency virus 1; assay: Antiviral activity against Human immunodeficiency virus 1 subtype B isolate WEJO infected in human PBMC cells by cell based assay
[7] = test system: Human immunodeficiency virus 1; assay: Antiviral activity against Human immunodeficiency virus 1 subtype F isolate 93BR029 infected in human PBMC cells by cell based assay; conditions: Human immunodeficiency virus 1, subtype F isolate 93BR029, PBMC
[8] = test system: Human immunodeficiency virus 1; assay: Antiviral activity against Human immunodeficiency virus 1 group M subtype F1 assessed as days to viral replication breakthrough at 10 nM by cell based assay; type: functional
[9] = test system: Human immunodeficiency virus 1; assay: Antiviral activity against Human immunodeficiency virus 1 group M subtype AG assessed as days to viral replication breakthrough at 40 nM by cell based assay; type: functional
[10] = test system: Human immunodeficiency virus 1; assay: Antiviral activity against Human immunodeficiency virus 1 subtype C isolate 93MW959 infected in human PBMC cells by cell based assay; conditions: Human immunodeficiency virus 1, subtype C isolate 93MW959, PBMC
[11] = test system: Human immunodeficiency virus 1; assay: Antiviral activity against Human immunodeficiency virus 1 group M subtype A1 assessed as days to viral replication breakthrough at 200 nM by cell based assay; type: functional
[12] = test system: Human immunodeficiency virus 1; assay: Antiviral activity against Human immunodeficiency virus 1 group M subtype BG assessed as days to viral replication breakthrough at 40 nM by cell based assay; type: functional
[13] = test system: Human immunodeficiency virus 1; assay: Antiviral activity against Human immunodeficiency virus 1 subtype AE infected in human MT4 cells assessed as reduction in virus induced cytopathicity; type: functional, organism-based; method in brief: as §1
[14] = test system: Human immunodeficiency virus 1; assay: Antiviral activity against Human immunodeficiency virus 1 group M subtype G assessed as days to viral replication breakthrough at 40 nM by cell based assay; type: functional
[15] = test system: Human immunodeficiency virus 1; assay: Antiviral activity against Human immunodeficiency virus 1 group M subtype AE assessed as days to viral replication breakthrough at 200 nM by cell based assay; type: functional
[16] = test system: Human immunodeficiency virus 1; assay: Antiviral activity against Human immunodeficiency virus 1 subtype D isolate 92UG001 infected in human PBMC cells by cell based assay; conditions: Human immunodeficiency virus 1, subtype D isolate 92UG001, PBMC
MT4 = assay: Cytotoxicity against human MT4 cells by cell based assay
Method in brief: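 Cytotoxicity in MT4 cells from cell-based assays gave a 50% cytotoxic concentration, reported as a median with first- to third-quartile values over the stated number of experiments.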

[17] = test system: Human immunodeficiency virus 1; assay: Antiviral activity against Human immunodeficiency virus 1 group M subtype G assessed as days to viral replication breakthrough at 10 nM by cell based assay; type: functional
[18] = test system: Human immunodeficiency virus 1; assay: Antiviral activity against Human immunodeficiency virus 1 group M subtype D assessed as days to viral replication breakthrough at 200 nM by cell based assay; type: functional
[19] = test system: Human immunodeficiency virus 1; assay: Antiviral activity against Human immunodeficiency virus 1 subtype C isolate 92BR025 infected in human PBMC cells by cell based assay; conditions: Human immunodeficiency virus 1, subtype C isolate 92BR025, PBMC
[20] = test system: Human immunodeficiency virus 1; assay: Antiviral activity against Human immunodeficiency virus 1 subtype A isolate 92UG037 infected in human PBMC cells by cell based assay; conditions: Human immunodeficiency virus 1, subtype A isolate 92UG037, PBMC
[21] = test system: Human immunodeficiency virus 1; assay: Antiviral activity against Human immunodeficiency virus 1 subtype A1 infected in human MT4 cells assessed as reduction in virus induced cytopathicity; type: functional, organism-based; conditions: Human immunodeficiency virus 1, subtype A1, MT4; method in brief: as §1
[22] = test system: Human immunodeficiency virus 1; assay: Antiviral activity against Human immunodeficiency virus 1 group M subtype AG assessed as days f for viral replication at 200 nM by cell based assay; type: functional
[23] = test system: Human immunodeficiency virus 1; assay: Antiviral activity against Human immunodeficiency virus 1 subtype G isolate RU132 infected in human PBMC cells by cell based assay; conditions: Human immunodeficiency virus 1, subtype G isolate RU132, PBMC
[24] = test system: Human immunodeficiency virus 1; assay: Antiviral activity against Human immunodeficiency virus 1 group M subtype AE assessed as days to viral replication breakthrough at 40 nM by cell based assay; type: functional
[25] = test system: Human immunodeficiency virus 1; assay: Antiviral activity against Human immunodeficiency virus 1 subtype E isolate 93TH073 infected in human PBMC cells by cell based assay; conditions: Human immunodeficiency virus 1, subtype E 93TH073, PBMC
[26] = test system: Human immunodeficiency virus 2; assay: Antiviral activity against Human immunodeficiency virus 2 ROD infected in human MT4 cells assessed as reduction in virus induced cytopathicity; type: functional, organism-based; conditions: Human immunodeficiency virus 2, ISOLATE ROD
Method in brief: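 MT4 cells (1.5 × 10^5/ml) infected with HIV (MOI 0.01) were added to serial compound dilutions and incubated 5 days at 37°C in 5% CO2. Protection from virus-induced cell death was read by MTT tetrazolium colorimetry, giving an EC50 in micromolar.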

[27] = test system: Human immunodeficiency virus 1; assay: Antiviral activity against Human immunodeficiency virus 1 group M subtype C assessed as days to viral replication breakthrough at 10 nM by cell based assay; type: functional
[28] = test system: Human immunodeficiency virus 1; assay: Antiviral activity against Human immunodeficiency virus 1 group M subtype H assessed as days to viral replication breakthrough at 10 nM by cell based assay; type: functional
[29] = test system: Human immunodeficiency virus 1; assay: Antiviral activity against Human immunodeficiency virus 1 subtype B isolate JR-CSF infected in human PBMC cells by cell based assay
[30] = test system: Human immunodeficiency virus 1; assay: Antiviral activity against Human immunodeficiency virus 1 group M subtype C assessed as days to viral replication breakthrough at 40 nM by cell based assay; type: functional
[31] = test system: Human immunodeficiency virus 1; assay: Antiviral activity against Human immunodeficiency virus 1 subtype G isolate JV1083 infected in human PBMC cells by cell based assay; conditions: Human immunodeficiency virus 1, subtype G isolate JV1083, PBMC
[32] = test system: Human immunodeficiency virus 1; assay: Antiviral activity against Human immunodeficiency virus 1 group M subtype A1 assessed as days to viral replication breakthrough at 40 nM by cell based assay; type: functional

EC50 [1]: 0.21 nM | EC50 [2]: 1.01 nM | EC50 [4]: 0.23 nM | EC50 [5]: 0.07 nM | EC50 [6]: 0.08 nM | EC50 [7]: 0.19 nM | EC50 [10]: 0.11 nM | EC50 [16]: 0.26 nM | EC50 [19]: 0.33 nM | EC50 [20]: 0.24 nM | EC50 [21]: 0.44 nM | EC50 [23]: 0.51 nM | EC50 [25]: 0.07 nM | EC50 [26]: 5220 nM | EC50 [29]: 0.51 nM | EC50 [31]: 0.26 nM
Structure (SMILES): Cc1cc(/C=C/C#N)cc(C)c1Nc1ccnc(Nc2ccc(C#N)cc2)n1 [RILPIVIRINE]
Activity [3]: > 31 days | Activity [8]: > 31 days | Activity [9]: > 31 days | Activity [11]: > 31 days | Activity [12]: 13 days | EC50 [13]: 0.21 nM | Activity [14]: > 31 days | Activity [15]: > 31 days | Activity (MT4): 5.91 µM | Activity [17]: > 31 days | Activity [18]: > 31 days | Activity [22]: > 31 days | Activity [24]: > 31 days | Activity [27]: > 31 days | Activity [28]: > 31 days | Activity [30]: > 31 days | Activity [32]: > 31 days
